Results on 31 molecules are retold here after ChEMBL document CHEMBL4373648, “Anti-biofilm activity of quinazoline derivatives against Mycobacterium smegmatis” (Medchemcomm, 2019).

Series [1] deals with Mycolicibacterium smegmatis. Kind of series: Antibiofilm activity against Mycobacterium smegmatis str. MC2 155 ATCC 700084 after 48 hrs by crystal violet staining based […] assay. Format: functional, organism-based. To be noted: MC2 155 ATCC 700084, 48 h. The essentials: (§1)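 IC50 is the concentration giving 50% inhibition of biofilm formation relative to an untreated control.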

The nature of series [2]: Hemolytic activity in sheep RBC at 500 uM incubated for 1 hr under shaking condition by UV-spectrophotometry relative to 1% Triton-X. Format: ADME, cell-based, Ovis aries, Erythrocyte. The note with it: sheep red blood cells (erythrocytes), read-out: Activity. The essentials: (§2)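 Red blood cells were exposed to compound, and hemolysis was expressed as percent lysis relative to 1% Triton-X. The assay served as an antibiotic toxicity screen, and 500 μM was the highest concentration tested.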

Series [3] can be described thus: Hemolytic activity in sheep RBC at 200 uM incubated for 1 hr under shaking condition by UV-spectrophotometry relative to 1% Triton-X. Format: ADME, cell-based, Ovis aries, Erythrocyte. To be noted: sheep red blood cells (erythrocytes), read-out: Activity. The essentials: as §2
A short description of series [4]: Hemolytic index, ratio of compound concentration causing hemolysis in sheep RBC to IC50 for antibiofilm activity against Mycobacterium smegmatis str. MC2 155 ATCC 700084. The essentials:
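Red blood cells were exposed to compound at up to 500 μM, including 200 μM. Lysis was quantified relative to 1% Triton-X. The index was calculated as the hemolysis-causing concentration divided by the biofilm-inhibition IC50.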

Series [5] relates to Mycolicibacterium smegmatis. Kind of series: Toxicity against Mycobacterium smegmatis str. MC2 155 ATCC 700084 at 60 uM assessed as planktonic growth inhibition incubated for 4 to 48 hrs followed by replating on 7H10 plates and measured after 48 hrs by time kill curve assay. It is filed as organism-based. The note with it: in vivo. The essentials: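 Planktonic growth curves of bacteria grown with compound at 60 μM were compared with curves from untreated cultures.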

Series [6] has as its system Mycolicibacterium smegmatis. Kind of series: Antibiofilm activity against Mycobacterium smegmatis str. MC2 155 ATCC 700084 after 48 hrs by crystal violet staining based spectrophotometric assay. Format: functional, organism-based. The note with it: MC2 155 ATCC 700084, 48 h. The essentials:
as §1

What is called IC50 is the concentration that inhibits the measured activity by half. The low end stands for greater potency in that assay, the high end for weaker potency in that assay.

Where only a bound is given, the exact number is not on record here.

In series [1], `CS(=O)(=O)Nc1ccc2nc(N)ncc2c1` returned an IC50 above 100 µM.
`CCCCCC(=O)Nc1ccc2nc(N)ncc2c1` returned an IC50 in series [1] of 23 µM.
`CCCC(=O)Nc1ccc2nc(N)ncc2c1` came in with a 50% inhibitory concentration (IC50) in series [1] of 37 µM.
In the case of `CCCCCCCc1ccc(C(=O)Nc2ccc3nc(N)ncc3c2)cc1`, in series [2], the hemolysis at 1 h, 500 µM was 57%. For the same molecule, in series [3], the hemolysis at 1 h, 200 µM was 31%. Further, the IC50 in series [1] was above 100 µM.
Turning to `CCCCCCC(=O)Nc1ccc2nc(N)ncc2c1`, it took 49 µM to reach half-maximal inhibition in series [1] (IC50).
For the molecule `Nc1ncc2cc(NC(=O)c3ccc(I)cc3)ccc2n1`, the IC50 in series [1] is above 200 µM.
The same measure, in the same setting: in the case of `CCC(=O)Nc1ccc2nc(N)ncc2c1` it was 42 µM.
In turn, `CCc1ccc(C(=O)Nc2ccc3nc(N)ncc3c2)cc1` had an IC50 in series [1] of 18 µM. Compared with the last molecule, the IC50 is about 2.3-fold lower.
Still for that read-out and setting: for `CCCCCCc1ccc(C(=O)Nc2ccc3nc(N)ncc3c2)cc1` the value was 65 µM.
Same read-out and setting: for `Nc1ncc2cc(NC(=O)c3ccc(F)cc3)ccc2n1` the value was above 200 µM.
Same read-out and setting: for `CCCCc1ccc(C(=O)Nc2ccc3nc(N)ncc3c2)cc1` the value was 39 µM.
Consider `Nc1ncc2cc(NC(=O)c3ccc(Br)cc3)ccc2n1`, for which half-maximal inhibition in series [1] (IC50) was put at 44 µM.
Same read-out and setting: for `CCCCCc1ccc(C(=O)Nc2ccc3nc(N)ncc3c2)cc1` the value was 39 µM.
Still for that read-out and setting: for `CC(=O)Nc1ccc2nc(N)ncc2c1` the value was 54 µM.
As for `Nc1ncc2cc(NC(=O)c3cc(F)cc(F)c3)ccc2n1`, 46 µM corresponded to half-maximal inhibition in series [1] (IC50).
Still for that read-out and setting: for `Nc1ncc2cc(NC(=O)c3cc(Cl)cc(Cl)c3)ccc2n1` the value was 42 µM; for `Cc1ccc(C(=O)Nc2ccc3nc(N)ncc3c2)cc1`, 19 µM.
In the case of `Cl.Nc1ncc2cc(NC(=O)c3ccc(Cl)cc3)ccc2n1`, the HI in series [4] was above 33. In addition, the hemolysis at 1 h, 500 µM in series [2] came out at 24%. In series [5], the Activity entry is reported as “Non-Toxic”. The hemolysis at 1 h, 200 µM in series [3] came out at 4%. The IC50 in series [1] turned out to be 15 µM.
In series [1], `CCCCCCCCC(=O)Nc1ccc2nc(N)ncc2c1` yielded an IC50 above 100 µM.
The same measure, in the same setting: in the case of `CCCCS(=O)(=O)Nc1ccc2nc(N)ncc2c1` it was 60 µM; in that of `Nc1ncc2cc(NC(=O)c3ccccc3)ccc2n1`, 34 µM.
On the same count and under the same terms, in the case of `CCCCCCS(=O)(=O)Nc1ccc2nc(N)ncc2c1` it was above 100 µM.
Same read-out and setting: for `Nc1ncc2cc(NC(=O)C(Cl)(Cl)Cl)ccc2n1` the value was 50 µM.
As to `CCCc1ccc(C(=O)Nc2ccc3nc(N)ncc3c2)cc1.Cl`, the HI in series [4] is above 33. In addition, the hemolysis at 1 h, 500 µM in series [2] is 25%. The Activity result in series [5] is on record as “Non-Toxic”. For the same molecule, in series [3], the hemolysis at 1 h, 200 µM worked out at 14%. 16 µM corresponded to half-maximal inhibition in series [1] (IC50).
The molecule `CCCS(=O)(=O)Nc1ccc2nc(N)ncc2c1` yielded an IC50 in series [1] of 36 µM.
In the case of `CCCCCCCC(=O)Nc1ccc2nc(N)ncc2c1`, the IC50 in series [1] is above 100 µM.
On to `CCCCC(=O)Nc1ccc2nc(N)ncc2c1`, for which the half-inhibitory concentration (IC50) in series [1] worked out at 26 µM.
Consider `CCCCCCC(CCCCCC)NC(=O)CCCc1c[nH]c(N)n1`, for which the IC50 in series [6] was 5.3 µM.
In the case of `Nc1ncc2cc(NS(=O)(=O)c3cccs3)ccc2n1`, the IC50 in series [1] is above 100 µM.
Molecule `CCS(=O)(=O)Nc1ccc2nc(N)ncc2c1` showed an IC50 in series [1] of 34 µM.
Still for that read-out and setting: for `Nc1ncc2cc(NC(=O)CCl)ccc2n1` the value was 43 µM.
